According to ChEMBL document CHEMBL1817593, “C5'-Alkyl Substitution Effects on Digitoxigenin α-l-Glycoside Cancer Cytotoxicity” (ACS Med Chem Lett, 2011):

What was measured:
NCI-H460 [1] = assay: Cytotoxicity against human NCI-H460 cells assessed as cell death in serum free medium at 25 nM after 12 hrs by Hoechst 33342/propidium iodide staining based fluorescence microscopy; type: functional
How it was run: (§1)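 NCI-H460 human lung cancer cells exposed 12 h to 10 nM–10 μM drug, including a 50 nM single-concentration test. Nuclei were stained with Hoechst 33342 and necrotic cells with propidium iodide. Apoptotic cells were scored by condensed or fragmented blue nuclei and necrotic cells by red PI staining. Total cell death (apoptosis plus necrosis) was recorded; N = 6.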

EKVX = assay: Cytotoxicity against human EKVX cells after 48 hrs by sulforhodamine B assay; type: functional
NCI-H460 [2] = assay: Growth inhibition of human NCI-H460 cells after 48 hrs by MTT assay; type: functional
How it was run: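 NCI-H460 viability measured by MTT (mitochondrial enzymatic activity) after 48 h exposure at 1 nM to 10 μM. GI50 derived from dose-response curves, with N = 9 and two-way ANOVA. Values are the mean of three independent experiments with duplicate determinations.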

NCI-H522 = assay: Cytotoxicity against human NCI-H522 cells after 48 hrs by sulforhodamine B assay; type: functional; conditions: NCI-H522, 48 h
NCI-H460 [3] = assay: Cytotoxicity against human NCI-H460 cells assessed as cell death in serum free medium at 100 nM after 12 hrs by Hoechst 33342/propidium iodide staining based fluorescence microscopy; type: functional; how it was run: as §1
HCC 2998 = assay: Cytotoxicity against human HCC2998 cells after 48 hrs by sulforhodamine B assay; type: functional; conditions: HCC 2998, 48 h
HCT-116 = assay: Cytotoxicity against human HCT116 cells after 48 hrs by sulforhodamine B assay; type: functional; conditions: HCT-116, 48 h
NCI-H460 [4] = assay: Cytotoxicity against human NCI-H460 cells assessed as cell death in serum free medium at 500 nM after 12 hrs by Hoechst 33342/propidium iodide staining based fluorescence microscopy; type: functional; how it was run: as §1
NCI-H23 = assay: Cytotoxicity against human NCI-H23 cells after 48 hrs by sulforhodamine B assay; type: functional; conditions: NCI-H23, 48 h
BT-549 = assay: Cytotoxicity against human BT549 cells after 48 hrs by sulforhodamine B assay; type: functional; conditions: BT-549, 48 h
HCT-15 = assay: Cytotoxicity against human HCT15 cells after 48 hrs by sulforhodamine B assay; type: functional; conditions: HCT-15, 48 h
SK-MEL-28 = assay: Cytotoxicity against human SK-MEL-28 cells after 48 hrs by sulforhodamine B assay; type: functional; conditions: SK-MEL-28, 48 h
SF-539 = assay: Cytotoxicity against human SF539 cells after 48 hrs by sulforhodamine B assay; type: functional; conditions: SF-539, 48 h
DU-145 = assay: Cytotoxicity against human DU145 cells after 48 hrs by sulforhodamine B assay; type: functional; conditions: DU-145, 48 h
SR = assay: Cytotoxicity against human SR cells after 48 hrs by sulforhodamine B assay; type: functional
NCI-H460 [5] = assay: Cytotoxicity against human NCI-H460 cells assessed as cell viability at 100 nM after 48 hrs by MTT assay; type: functional; conditions: NCI-H460, 48 h, read-out: Activity
How it was run: (§2)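 Viability of NCI-H460 cells was measured by MTT (mitochondrial enzymatic activity) after 48 h exposure, within a dose series spanning 1 nM–10 μM. N = 9, analysed by two-way ANOVA.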

COLO 205 = assay: Cytotoxicity against human COLO205 cells after 48 hrs by sulforhodamine B assay; type: functional; conditions: COLO 205, 48 h
Hs-578T = assay: Cytotoxicity against human Hs578T cells after 48 hrs by sulforhodamine B assay; type: functional
HT-29 = assay: Cytotoxicity against human HT-29 cells after 48 hrs by sulforhodamine B assay; type: functional; conditions: HT-29, 48 h
SF-268 = assay: Cytotoxicity against human SF268 cells after 48 hrs by sulforhodamine B assay; type: functional; conditions: SF-268, 48 h
UACC-257 = assay: Cytotoxicity against human UACC257 cells after 48 hrs by sulforhodamine B assay; type: functional; conditions: UACC-257, 48 h
SNB-19 = assay: Cytotoxicity against human SNB19 cells after 48 hrs by sulforhodamine B assay; type: functional; conditions: SNB-19, 48 h
SF-295 = assay: Cytotoxicity against human SF295 cells after 48 hrs by sulforhodamine B assay; type: functional; conditions: SF-295, 48 h
LOX IMVI = assay: Cytotoxicity against human LOXIMVI cells after 48 hrs by sulforhodamine B assay; type: functional
NCI-H460 [6] = assay: Cytotoxicity against human NCI-H460 cells assessed as cell viability at 50 nM after 48 hrs by MTT assay; type: functional; conditions: NCI-H460, 48 h, read-out: Activity; how it was run: as §2
MDA-MB-435 = assay: Cytotoxicity against human MDA-MB-435 melanoma cells after 48 hrs by sulforhodamine B assay; type: functional; conditions: MDA-MB-435, 48 h
NCI-H460 [7] = assay: Cytotoxicity against human NCI-H460 cells assessed as cell viability at 10 nM after 48 hrs by MTT assay; type: functional; conditions: NCI-H460, 48 h, read-out: Activity; how it was run: as §2
HOP-62 = assay: Cytotoxicity against human HOP62 cells after 48 hrs by sulforhodamine B assay; type: functional; conditions: HOP-62, 48 h
NCI-H460 [8] = assay: Cytotoxicity against human NCI-H460 cells assessed as cell viability at 25 nM after 48 hrs by MTT assay; type: functional; conditions: NCI-H460, 48 h, read-out: Activity; how it was run: as §2
CCRF-CEM = assay: Cytotoxicity against human CCRF-CEM cells after 48 hrs by sulforhodamine B assay; type: functional
NCI-H460 [9] = assay: Cytotoxicity against human NCI-H460 cells assessed as cell death in serum free medium at 10000 nM after 12 hrs by Hoechst 33342/propidium iodide staining based fluorescence microscopy; type: functional; how it was run: as §1
ACHN = assay: Cytotoxicity against human ACHN cells after 48 hrs by sulforhodamine B assay; type: functional
SW-620 = assay: Cytotoxicity against human SW620 cells after 48 hrs by sulforhodamine B assay; type: functional; conditions: SW-620, 48 h
CAKI-1 = assay: Cytotoxicity against human Caki1 cells after 48 hrs by sulforhodamine B assay; type: functional; conditions: CAKI-1, 48 h
NCI-H460 [10] = assay: Cytotoxicity against human NCI-H460 cells after 48 hrs by sulforhodamine B assay; type: functional; conditions: NCI-H460, 48 h
NCI-H460 [11] = assay: Induction of apoptosis in human NCI-H460 cells in serum free medium after 12 hrs by Hoechst 33342/propidium iodide staining based fluorescence microscopy; type: functional, cell-based; conditions: for IC50: NCI-H460, 12 h
How it was run: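 NCI-H460 cells treated for 12 h at 10 nM to 10 μM. Total cell death (apoptosis plus necrosis) scored by Hoechst 33342/propidium iodide staining, with N = 6 and two-way ANOVA. IC50 obtained by nonlinear regression. Table values are the mean of three independent experiments with duplicate determinations.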

U-251 = assay: Cytotoxicity against human U251 cells after 48 hrs by sulforhodamine B assay; type: functional; conditions: U-251, 48 h
NCI-H460 [12] = assay: Cytotoxicity against human NCI-H460 cells assessed as cell death in serum free medium at 250 nM after 12 hrs by Hoechst 33342/propidium iodide staining based fluorescence microscopy; type: functional; how it was run: as §1
OVCAR-3 = assay: Cytotoxicity against human OVCAR3 cells after 48 hrs by sulforhodamine B assay; type: functional; conditions: OVCAR-3, 48 h
KM12 = assay: Cytotoxicity against human KM12 cells after 48 hrs by sulforhodamine B assay; type: functional; conditions: KM12, 48 h
SK-MEL-2 = assay: Cytotoxicity against human SK-MEL-2 cells after 48 hrs by sulforhodamine B assay; type: functional; conditions: SK-MEL-2, 48 h

For `CC(C)C[C@@H]1O[C@@H](O[C@H]2CC[C@@]3(C)[C@H](CC[C@@H]4[C@@H]3CC[C@]3(C)[C@@H](C5=CC(=O)OC5)CC[C@]43O)C2)CC[C@H]1O`, the Activity (NCI-H460 [1]) was 12.41%, the GI50 (EKVX) was 31.7 nM and the GI50 (NCI-H460 [2]) was “Dose-dependent effect”. For the same compound, the GI50 (NCI-H460 [2]; NCI-H460, 48 h) was 8 nM, the GI50 (NCI-H522) was 23.6 nM and the Activity (NCI-H460 [3]) was 17.69%. The GI50 (HCC 2998) was 204 nM, the GI50 (HCT-116) was 26.1 nM and the Activity (NCI-H460 [4]) was 62.18%. For the same compound, the GI50 (NCI-H23) was 25.7 nM, the GI50 (BT-549) was 22.5 nM and the GI50 (HCT-15) was 40.3 nM. It also gave a GI50 (SK-MEL-28) of 133 nM, a GI50 (SF-539) of 23.8 nM and a GI50 (DU-145) of 16.6 nM. It also gave a GI50 (SR) of 23 nM, a viability at 0.1 µM (NCI-H460 [5]) of 18.5% and a GI50 (COLO 205) of 170 nM. The GI50 (Hs-578T) was 7.5 nM, the GI50 (HT-29) was 31.5 nM and the GI50 (SF-268) was 26.3 nM. It also gave a GI50 (UACC-257) of 31.3 nM, a GI50 (SNB-19) of 58.9 nM and a GI50 (SF-295) of 24.9 nM. It also gave a GI50 (LOX IMVI) of 27.2 nM, a viability at 0.05 µM (NCI-H460 [6]) of 25.1% and a GI50 (MDA-MB-435) of 35.1 nM. The viability at 0.01 µM (NCI-H460 [7]) was 49.2%, the GI50 (HOP-62) was 23.1 nM and the viability at 0.025 µM (NCI-H460 [8]) was 36.6%. For the same compound, the GI50 (CCRF-CEM) was 28.5 nM, the Activity (NCI-H460 [9]) was 100% and the GI50 (ACHN) was 12.2 nM. For the same compound, the GI50 (SW-620) was 32 nM, the GI50 (CAKI-1) was 24.4 nM and the GI50 (NCI-H460 [10]) was 20.9 nM. For the same compound, the Activity (NCI-H460 [11]) was “Dose-dependent effect”, the IC50 (NCI-H460 [11]) was 458 nM and the GI50 (U-251) was 39.7 nM. For the same compound, the Activity (NCI-H460 [12]) was 21.86%, the GI50 (OVCAR-3) was 23.5 nM and the GI50 (KM12) was 55.9 nM. The GI50 (SK-MEL-2) was 115 nM.

`CC(C)[C@@H]1O[C@@H](O[C@H]2CC[C@@]3(C)[C@H](CC[C@@H]4[C@@H]3CC[C@]3(C)[C@@H](C5=CC(=O)OC5)CC[C@]43O)C2)CC[C@H]1O` was tested, and the Activity (NCI-H460 [1]) was 12.07%, the GI50 (EKVX) was 31.9 nM and the GI50 (NCI-H460 [2]) was “Dose-dependent effect”. It also gave a GI50 (NCI-H460 [2]; NCI-H460, 48 h) of 8 nM, a GI50 (NCI-H522) of 26 nM and an Activity (NCI-H460 [3]) of 18.89%. For the same compound, the GI50 (HCC 2998) was 243 nM, the GI50 (HCT-116) was 21.5 nM and the Activity (NCI-H460 [4]) was 50.85%. For the same compound, the GI50 (NCI-H23) was 29.4 nM, the GI50 (BT-549) was 20.7 nM and the GI50 (HCT-15) was 62.2 nM. The GI50 (SK-MEL-28) was 252 nM, the GI50 (SF-539) was 27.6 nM and the GI50 (DU-145) was 19.5 nM. The GI50 (SR) was 37.2 nM, the viability at 0.1 µM (NCI-H460 [5]) was 12.4% and the GI50 (COLO 205) was 207 nM. It also gave a GI50 (Hs-578T) of 13.6 nM, a GI50 (HT-29) of 41.9 nM and a GI50 (SF-268) of 26.3 nM. For the same compound, the GI50 (UACC-257) was 122 nM, the GI50 (SNB-19) was 185 nM and the GI50 (SF-295) was 28.6 nM. The GI50 (LOX IMVI) was 26.9 nM, the viability at 0.05 µM (NCI-H460 [6]) was 22.2% and the GI50 (MDA-MB-435) was 82.8 nM. The viability at 0.01 µM (NCI-H460 [7]) was 50.7%, the GI50 (HOP-62) was 31.1 nM and the viability at 0.025 µM (NCI-H460 [8]) was 30.1%. The GI50 (CCRF-CEM) was 33.1 nM, the Activity (NCI-H460 [9]) was 100% and the GI50 (ACHN) was 17 nM. The GI50 (SW-620) was 42.8 nM, the GI50 (CAKI-1) was 20.8 nM and the GI50 (NCI-H460 [10]) was 21.7 nM. For the same compound, the Activity (NCI-H460 [11]) was “Dose-dependent effect”, the IC50 (NCI-H460 [11]) was 533 nM and the GI50 (U-251) was 82.9 nM. It also gave an Activity (NCI-H460 [12]) of 22.73%, a GI50 (OVCAR-3) of 26 nM and a GI50 (KM12) of 152 nM. For the same compound, the GI50 (SK-MEL-2) was 170 nM.
